Compound activity as filed in PubChem BioAssay.
C2C12 statin = suppression of simvastatin myotoxicity | 330,000 compounds, 0.78% hits | rescue of ATP level, % at 7.49 µM | C2C12 myotubes + simvastatin, ATP luminescence, 48 h; scaled: DMSO 0, geranylgeraniol control 100;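 active = mean ATP rescue above about 67%, or every replicate alone reaching that limit, limit read from the data, passing the limit was not always enough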;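 note: myotubes were challenged with 10 µM simvastatin during compound exposure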
DENV2 CPE = protects cells from dengue virus 2 cytopathic effect. DENV2-infected cells, cytopathic effect rescue, plate reader. CPE inhibition, % at 9.99 µM. 350,000 compounds, 1.7% hits; in the data active = CPE inhibition above about 20%, passing the limit was not always enough; tested in BHK-21 cells
E-sel inducer = E-selectin induction on HUVECs; activation, % at 7.58 µM; 260,000 compounds, 0.37% hits; P16581; HUVEC E-selectin immunofluorescence imaging; normalized: neutral wells 0, TNF-alpha wells 100;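 active = mean E-selectin-positive cell signal at least 10% of the positive control, reached in at least 60% of replicates, without over 20% cell loss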
Target sequence (P16581 whole entry, looked up): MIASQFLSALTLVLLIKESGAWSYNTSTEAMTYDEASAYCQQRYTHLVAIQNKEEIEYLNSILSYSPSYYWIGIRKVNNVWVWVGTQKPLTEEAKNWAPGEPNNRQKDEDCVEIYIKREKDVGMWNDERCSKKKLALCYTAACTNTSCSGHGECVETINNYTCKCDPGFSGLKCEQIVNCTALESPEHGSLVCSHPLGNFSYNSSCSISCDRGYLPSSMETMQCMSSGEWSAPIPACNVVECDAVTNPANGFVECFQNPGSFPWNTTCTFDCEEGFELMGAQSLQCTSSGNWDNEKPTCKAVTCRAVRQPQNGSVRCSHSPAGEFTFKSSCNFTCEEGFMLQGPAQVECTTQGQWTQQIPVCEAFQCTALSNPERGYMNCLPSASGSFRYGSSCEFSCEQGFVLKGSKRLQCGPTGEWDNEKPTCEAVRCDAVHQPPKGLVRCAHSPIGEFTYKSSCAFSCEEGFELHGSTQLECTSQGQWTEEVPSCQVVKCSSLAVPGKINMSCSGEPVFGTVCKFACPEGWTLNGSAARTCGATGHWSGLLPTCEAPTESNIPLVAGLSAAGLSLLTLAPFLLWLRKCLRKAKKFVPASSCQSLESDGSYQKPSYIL
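Assay system: HUVEC, human umbilical vein endothelial cells / Amount: 3,000 HUVEC/well / Controls: TNF-alpha positive control, DMSO neutral control / Compound dosing: single concentration / Medium: EGM-2 over gelatin coat / Evaluation: percent E-selectin-positive cells / Signal: immunofluorescence imaging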
A number is an active result; 0 = inactive; - = not tested or not shown. Hits are enriched below; roughly 2.2% of the tested compounds scored in any of these assays.

SMILES	C2C12 statin	DENV2 CPE	E-sel inducer
COc1cccc(/C=N/NC(=O)CSc2nnc(C)n2-c2ccccc2)c1O	0	-	-
C/C(=N\OC(=O)NC(C)C)c1sc(-c2ccc(Cl)cc2)nc1C	71.2	-	-
COc1ccc(CN(CCCN2CCOCC2)S(=O)(=O)N(C)C)cc1OC	0	-	-
C[C@H]1CN([C@@H](C)CO)C(=O)c2cccc(N(C)C)c2O[C@@H]1CN(C)Cc1ccncc1	0	0	0
COc1cccc(/C=C2\SC(=S)N(CCCC(=O)N3CCCCC3)C2=O)c1	0	27	0
CC(C)NC(=O)N(C)C[C@@H]1OCCCC[C@@H](C)Oc2ccc(NS(=O)(=O)c3ccc(Cl)cc3)cc2C(=O)N([C@@H](C)CO)C[C@H]1C	-	0	0
COc1ccc(NC(=O)Nc2ccc3c(c2)C(=O)N([C@@H](C)CO)C[C@H](C)[C@H](CN(C)Cc2ccc(C(=O)O)cc2)OCCCC[C@H](C)O3)cc1	-	80.1	0
CCOC(=O)c1c(N)c(C#N)c2n1CCCC2	113	-	-
Cc1noc(C)c1NC(=O)N(C)C[C@H]1Oc2c(NS(=O)(=O)c3ccc(F)cc3)cccc2C(=O)N([C@@H](C)CO)C[C@@H]1C	0	0	0
O=C(Nc1ccc(S(=O)(=O)NC2=NCCCCC2)cc1)c1ccc(C(F)(F)F)cc1	-	0	0
CO[C@@H]1CN(C)C(=O)c2ccc(NC(=O)CC(F)(F)F)cc2OC[C@@H](C)N(C(=O)C2CCOCC2)C[C@@H]1C	-	24	0
CCCOc1ccc(NC(=O)Cc2ccc(S(=O)(=O)N3CCOCC3)s2)cc1OCCC	0	0	0
COc1ccc(-c2cc(C(F)(F)F)nc(SCCC(=O)N3CCCC3)n2)cc1	0	-	0
C#CCNC(=O)C[C@@H]1C[C@@]2(C(=O)OC)CCCCC=C2N(Cc2cccc3ccccc23)C1=O	-	90.0	0
O=C1NC(=NCc2ccccc2)NC1(c1ccccc1)c1ccccc1	101.5	0	0
CCCn1c(SCC(=O)Nc2nc(C)c(C(=O)OC)s2)nnc1C(C)C	0	-	-
CN1c2ccc(Br)cc2[C@@H]2[C@@H](CCN2C(=O)C2CCCCC2)[C@@H]1CO	0	67.1	0
Cc1cc2c(cc1S(=O)(=O)N1CCN(c3cccc(C(F)(F)F)c3)CC1)OCC(=O)N2	0	32	0
CCOC(=O)C1=CN2CCCC[C@@H]2CC1=O	0	0	0
C[C@@H]1CN([C@H](C)CO)C(=O)c2cc(C#Cc3ccccc3F)cnc2O[C@H]1CN(C)C(=O)C1CCC1	0	0	0
COc1ccc(Nc2ccc([N+](=O)[O-])cn2)cc1	0	0	-
CCC(=O)N[C@H]1C=C[C@H](CC(=O)NCc2ccccc2OC)O[C@H]1CO	0	0	0
CCOC(=O)C1(Cc2cccc(OC)c2)CCCN(Cc2c(C)nn(C(C)C)c2C)C1 (centres undefined)	0	0	0
CNC(=O)C[C@H]1CC[C@@H]2[C@@H](COc3ccc(NC(=O)Nc4cccc(C)c4)cc3C(=O)N2C)O1	0	0	0
C[C@@H]1CN([C@@H](C)CO)C(=O)c2cccc(NS(C)(=O)=O)c2O[C@@H]1CN(C)Cc1ccncc1	0	0	0
SMILES	C2C12 statin	DENV2 CPE	E-sel inducer
Cc1ccc(S(=O)(=O)N[C@H]2CC[C@H](CCn3cc(C(C)C)nn3)O[C@H]2CO)cc1	0	0	0
CCC(=O)N(C)C[C@H]1Oc2ncc(-c3ccc(C(=O)N(C)C)cc3)cc2C(=O)N([C@H](C)CO)C[C@@H]1C	0	0	0
CO[C@@H]1CN(C)C(=O)c2cc(NC(=O)CC(F)(F)F)ccc2OC[C@H](C)N(C(=O)C2CCOCC2)C[C@@H]1C	-	26	0
Cc1ccc(S(=O)(=O)Nc2ccc3c(c2)C(=O)N([C@H](C)CO)C[C@H](C)[C@@H](CN(C)S(C)(=O)=O)OCCCC[C@@H](C)O3)cc1	-	0	0
CCC(=O)Nc1ccc2c(c1)OC[C@@H](C)N(C(=O)NC(C)C)C[C@H](C)[C@H](OC)CN(C)C2=O	0	0	0
CCOC(=O)CNc1c(-c2ccc(O)cc2)nc2ccc(Cl)cn12	0	-	-
CCOC(=O)C(=CNCC(=O)OC)C(=O)OCC	106.8	-	-
O=C(N[C@@H]1C=C[C@H](CC(=O)N2CCOCC2)O[C@@H]1CO)c1ccccn1	0	0	0
C[C@@H]1CN([C@@H](C)CO)C(=O)c2cccc(NC(=O)CCCCCC(=O)Nc3ccccc3N)c2O[C@@H]1CN(C)Cc1ccc2c(c1)OCO2	-	49.5	0
CCO[C@@H]1OC(C(=O)NC2CC2)=C[C@H](C2CCCCC2)[C@H]1CCCO	0	-	0
O=C(C1CC1)N1CCCCN2[C@H](C1)[C@@H](c1ccc(C#CC3(O)CCCC3)cc1)[C@@H]2CO	-	0	-
CC(=O)Nc1ccc(NC(=O)CSc2nnc(NC(=O)c3ccccc3F)s2)cc1	0	30	0
COc1ccc(CN2C(=O)CCC2(C)c2nnnn2Cc2ccccc2)cc1 (centres undefined)	-	85	0
O=C(Nc1ccc(Cl)c(Cl)c1)N[C@H]1CC[C@@H](CCn2cc(C3CCCC3)nn2)O[C@@H]1CO	-	0	0
COC(=O)C[C@@H]1CC[C@@H]2[C@H](COc3ccc(NC(=O)NC(C)C)cc3C(=O)N2C)O1	0	0	0
